Assay [1] has as its target T1, mTORC1 (Homo sapiens) (UniProt P42345+Q8N122+Q9BVC4). Kind of assay: Inhibition of mTORC1 in human COLO205 cells assessed as reduction of 4-EBP1 phosphorylation at 0.1 to 8 uM after 24 hrs by Western blotting. It is filed as cell-based. Particulars: COLO 205. The method, boiled down:
(§1)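 Membranes were blocked in 5% milk/0.05% Tween 20-PBS and probed overnight with primary antibody against p-S6, p-4EBP1 or p-Akt (S473). Detection used HRP secondary antibody and enhanced chemiluminescence.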
On the technique in general: A western blot detects proteins with antibodies after separation by electrophoresis.

Assay [2] addresses T1, mTORC1 (Homo sapiens). As to the kind of experiment: Inhibition of mTORC1 in human COLO205 cells assessed as reduction of S6 phosphorylation at 0.1 to 8 uM after 24 hrs by Western blotting. As to conditions: COLO 205. It is filed as cell-based. The method, boiled down: as §1
The target of assay [3] is T1, mTORC1 (Homo sapiens). Kind of assay: Inhibition of mTORC1 in human SK-HEP1 cells assessed as reduction of S6 phosphorylation at 0.1 to 8 uM after 24 hrs by Western blotting. The assay is classed as cell-based. The method, boiled down: as §1
The target of assay [4] is T1, mTORC1 (Homo sapiens). As to the kind of experiment: Inhibition of mTORC1 in human SK-HEP1 cells assessed as reduction of 4-EBP1 phosphorylation at 0.1 to 8 uM after 24 hrs by Western blotting. The assay is classed as cell-based. The method, boiled down: as §1
For assay [5], the system named is HOP-62. Kind of assay: Cytotoxicity against human HOP62 cells after 72 hrs by MTT assay. It is filed as functional, cell-based. The method, boiled down: (§2)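 Monolayer culture in RPMI with 10% fetal calf serum, 2 mM glutamine, penicillin/streptomycin, 37 °C, humidified 5% CO2, checked for Mycoplasma. Cells seeded at 2 × 10³/well; after drug exposure, 0.4 mg/ml MTT for 4 h at 37 °C. Formazan dissolved in DMSO, absorbance read at 560 nm. Untreated cells served as positive control, drug medium without cells as negative control.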
A general note: Formazan colour is commonly taken as a measure of viable cells.

The subject of assay [6] is COLO 205. As to the kind of experiment: Cytotoxicity against human COLO205 cells after 72 hrs by MTT assay. The assay is classed as functional, cell-based. The method, boiled down: as §2
Assay [7] deals with SQ20B. As to the kind of experiment: Cytotoxicity against human SQ20B cells after 72 hrs by MTT assay. It is filed as functional, cell-based. The method, boiled down: as §2
Assay [8] concerns the target T1, mTORC1 (Homo sapiens). As to the kind of experiment: Inhibition of mTORC1 in human SK-HEP1 cells assessed as AKT phosphorylation at Ser473 at 0.1 to 8 uM after 24 hrs by Western blotting. It is filed as cell-based. The method, boiled down:
as §1

For assay [9], the target named is T1, mTORC1 (Homo sapiens). Kind of assay: Inhibition of mTORC1 in human COLO205 cells assessed as AKT phosphorylation at Ser473 at 0.1 to 8 uM after 24 hrs by Western blotting. The assay is classed as cell-based. As to conditions: COLO 205. The method, boiled down: as §1

A word on the IC50: it is the point on the concentration scale where inhibition reaches its midpoint. A lower IC50 goes with higher potency.

SMILES strings stand for the structures. Activity calls are given as the source filed them. The rule behind the calls is not given here.

T1 sequence (Q8N122 whole entry, looked up, other chains not shown): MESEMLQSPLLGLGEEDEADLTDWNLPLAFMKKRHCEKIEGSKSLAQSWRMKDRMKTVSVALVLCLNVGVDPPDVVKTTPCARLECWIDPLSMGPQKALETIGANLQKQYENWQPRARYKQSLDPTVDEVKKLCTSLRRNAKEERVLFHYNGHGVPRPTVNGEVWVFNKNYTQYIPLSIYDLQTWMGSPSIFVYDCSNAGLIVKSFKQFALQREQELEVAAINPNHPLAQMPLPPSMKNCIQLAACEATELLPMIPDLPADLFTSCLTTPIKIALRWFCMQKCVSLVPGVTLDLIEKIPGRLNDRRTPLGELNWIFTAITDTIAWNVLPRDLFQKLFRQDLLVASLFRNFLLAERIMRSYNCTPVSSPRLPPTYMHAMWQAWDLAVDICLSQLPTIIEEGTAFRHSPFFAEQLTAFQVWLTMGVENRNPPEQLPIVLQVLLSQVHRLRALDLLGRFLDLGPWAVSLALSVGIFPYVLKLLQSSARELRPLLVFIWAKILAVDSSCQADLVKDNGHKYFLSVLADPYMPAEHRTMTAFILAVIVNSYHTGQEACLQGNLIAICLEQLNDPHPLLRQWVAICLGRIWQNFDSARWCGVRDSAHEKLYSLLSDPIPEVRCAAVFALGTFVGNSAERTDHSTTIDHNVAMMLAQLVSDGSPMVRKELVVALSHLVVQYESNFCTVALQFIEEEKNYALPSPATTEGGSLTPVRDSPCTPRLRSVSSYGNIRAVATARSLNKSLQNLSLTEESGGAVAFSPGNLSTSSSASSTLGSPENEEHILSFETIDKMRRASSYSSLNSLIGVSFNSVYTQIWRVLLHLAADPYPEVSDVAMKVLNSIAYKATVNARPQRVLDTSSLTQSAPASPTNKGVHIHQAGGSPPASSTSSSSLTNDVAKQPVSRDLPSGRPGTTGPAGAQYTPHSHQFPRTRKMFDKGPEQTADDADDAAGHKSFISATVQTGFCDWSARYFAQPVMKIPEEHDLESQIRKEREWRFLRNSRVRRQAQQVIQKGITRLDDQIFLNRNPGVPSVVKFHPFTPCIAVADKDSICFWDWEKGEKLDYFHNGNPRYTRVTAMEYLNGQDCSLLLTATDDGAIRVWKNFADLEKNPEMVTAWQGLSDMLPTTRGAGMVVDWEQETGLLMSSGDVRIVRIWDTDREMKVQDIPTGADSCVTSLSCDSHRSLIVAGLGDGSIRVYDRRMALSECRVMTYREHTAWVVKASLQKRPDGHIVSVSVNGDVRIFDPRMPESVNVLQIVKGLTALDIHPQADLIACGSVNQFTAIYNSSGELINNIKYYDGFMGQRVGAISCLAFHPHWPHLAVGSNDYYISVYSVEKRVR
T1 sequence (Q9BVC4 whole entry, looked up, other chains not shown): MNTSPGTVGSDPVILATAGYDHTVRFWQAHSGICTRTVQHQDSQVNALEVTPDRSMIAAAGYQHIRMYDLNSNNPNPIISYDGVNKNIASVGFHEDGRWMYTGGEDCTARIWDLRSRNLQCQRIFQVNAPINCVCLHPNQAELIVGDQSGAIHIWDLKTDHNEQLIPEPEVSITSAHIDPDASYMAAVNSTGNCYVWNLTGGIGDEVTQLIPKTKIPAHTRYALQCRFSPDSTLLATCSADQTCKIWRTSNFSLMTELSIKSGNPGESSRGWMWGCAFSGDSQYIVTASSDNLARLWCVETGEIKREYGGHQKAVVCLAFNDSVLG

Take `CO[C@H]1C[C@@H]2CC[C@@H](C)[C@@](O)(O2)C(=O)C(=O)N2CCCC[C@H]2C(=O)O[C@H]([C@H](C)C[C@@H]2CC[C@@H](O)[C@H](OC)C2)CC(=O)[C@H](C)/C=C(\C)[C@@H](O)[C@@H](OC)C(=O)[C@H](C)C[C@H](C)/C=C/C=C/C=C/1C`: the inhibition entry in assay [1], in assay [2], in [3] and in [4] was “Active” each time.

Consider `COc1ccc2oc(-c3ccccc3OCc3ccccc3)cc2c1CN1CCC(N(C)C)CC1`, for which the inhibition result in assay [1], in assay [2], in assay [3] and in assay [4] was “Active” in each case. The outcome in assay [5] and in assay [6] was Active. Further, half-maximal inhibition in assay [7] (IC50) required 460 nM.

Compound `COc1ccccc1-c1cc2c(CN3CCC(N4CCCCC4)CC3)c(O)ccc2o1` showed an IC50 in assay [7] of 1300 nM.

`O=S(=O)(Oc1ccc2oc(-c3ccccc3)cc2c1CN1CCC(N2CCCCC2)CC1)C(F)(F)F` displayed an IC50 in assay [7] of 2800 nM. This IC50 is about 2.2-fold higher than that of the compound before.

In [7], `Cc1c(-c2ccccc2)oc2ccc(O)c(CN3CCC(N4CCCCC4)CC3)c12` had an IC50 of 1200 nM.

Take `COc1ccc(-c2cc3c(CN4CCC(N5CCCCC5)CC4)c(O)ccc3o2)cc1`: in [7], the IC50 is 850 nM. The IC50 values of the last two compounds are within 1.5-fold of each other.

Compound `c1ccc(-c2cc3c(CN4CCC(N5CCCCC5)CC4)nccc3o2)cc1` returned an IC50 in assay [7] of 18000 nM.

Take `Oc1ccc2oc(-c3ccccc3)nc2c1CN1CCC(N2CCCCC2)CC1`: in [7], the midpoint of inhibition, the IC50, lay at 6500 nM.

Take `Cn1c(-c2ccccc2)cc2c(CN3CCC(N4CCCCC4)CC3)c(O)ccc21`: the IC50 in assay [7] was determined as 19000 nM.

For `CO[C@H]1C[C@@H]2CC[C@@H](C)[C@@](O)(O2)C(=O)C(=O)N2CCCC[C@H]2C(=O)O[C@H]([C@H](C)C[C@@H]2CC[C@@H](OCCO)[C@H](OC)C2)CC(=O)[C@H](C)/C=C(\C)[C@@H](O)[C@@H](OC)C(=O)[C@H](C)C[C@H](C)/C=C/C=C/C=C/1C` [EVEROLIMUS], the inhibition entry in assay [8] and in assay [9] was “inactive” each time. Moreover, the inhibition result in assay [1], in assay [2], in assay [3] and in [4] was “Active” in each case. The result in assay [5] was inactive. In addition, the result in assay [6] was Active. In assay [7], half-maximal inhibition (IC50) was put at 7300 nM.

For `Oc1ccc2oc(-c3cccs3)cc2c1CN1CCC(N2CCCCC2)CC1`, the IC50 in assay [7] was 2700 nM.

Turning to `Oc1ccc2oc(-c3ccccc3OCc3ccccc3)cc2c1CN1CCC(N2CCCCC2)CC1`, the outcome in [5] and in [6] was Active. Moreover, the IC50 in [7] turned out to be 380 nM.

Regarding `Oc1ccc2oc(-c3ccccc3Cl)cc2c1CN1CCC(N2CCCCC2)CC1`, inhibition in [7] was half-maximal at 2600 nM (IC50). That is a single-digit micromolar value.

In the case of `c1ccc(-c2cc3c(CN4CCC(N5CCCCC5)CC4)cccc3o2)cc1`, the IC50 in assay [7] stood at 7500 nM.

Regarding `Oc1ccc2oc(-c3ccco3)cc2c1CN1CCC(N2CCCCC2)CC1`, the IC50 in [7] is 4000 nM.

Take `CN(C)Cc1c(O)ccc2oc(-c3ccccc3)cc12`: the IC50 in [7] amounted to 32000 nM.

For `COc1ccc(-c2cc3c(CN4CCC(N(C)C)CC4)c(O)ccc3o2)cc1`, the IC50 in [7] was 1200 nM.

`COc1ccc2oc(-c3ccccc3)cc2c1CN1CCC(N2CCCCC2)CC1` returned an IC50 in assay [7] of 2500 nM.

`OCc1c(-c2ccccc2)oc2ccc(O)c(CN3CCC(N4CCCCC4)CC3)c12`: the IC50 in [7] is 3400 nM.

In the case of `O=S(=O)(Nc1ccc2oc(-c3ccccc3)cc2c1CN1CCC(N2CCCCC2)CC1)C(F)(F)F`, half-maximal inhibition in [7] (IC50) was put at 2100 nM. Compared with the last compound, the IC50 is about 1.6-fold lower.

For the compound `COc1ccc(-c2cc3c(CN4CCC(N5CCCCC5)CC4)c(O)ccc3o2)c(OC)c1`, the midpoint of inhibition in assay [7], the IC50, lay at 1100 nM.

Regarding `CCOC(=O)c1c(-c2ccccc2)oc2ccc(O)c(CN3CCC(N4CCCCC4)CC3)c12`, inhibition in [7] was half-maximal at 1500 nM (IC50).

In assay [7], `Oc1ccc2oc(-c3cccc4ccccc34)cc2c1CN1CCC(N2CCCCC2)CC1` registered an IC50 of 860 nM. Compared with the last compound, the IC50 is about 1.7-fold lower.

As for `Oc1ccc2oc(-c3ccc(Cl)c(Cl)c3)cc2c1CN1CCC(N2CCCCC2)CC1`, in assay [7], half-maximal inhibition (IC50) required 2300 nM.

In turn, `Oc1ccc2oc(-c3cccc(Cl)c3)cc2c1CN1CCC(N2CCCCC2)CC1` returned an IC50 in [7] of 920 nM.

For `COc1cccc2cc(-c3nc([C@H]4CC[C@H](C(=O)O)CC4)n4ncnc(N)c34)[nH]c12`, the outcome in assay [5] and in assay [6] was Active.

`Oc1ccc2oc(-c3ccc(Cl)cc3)cc2c1CN1CCC(N2CCCCC2)CC1` returned an IC50 in assay [7] of 860 nM.

Regarding `Oc1ccc2cc(-c3ccccc3)oc2c1CN1CCC(N2CCCCC2)CC1`, in [7], the IC50 was 11000 nM.

Turning to `COc1cccc(-c2cc3c(CN4CCC(N5CCCCC5)CC4)c(O)ccc3o2)c1`, it took 2000 nM to reach half-maximal inhibition in assay [7] (IC50). Against the preceding compound, the IC50 is about 5.5-fold lower.

In the case of `Oc1ccc2occ(-c3ccccc3)c2c1CN1CCC(N2CCCCC2)CC1`, in assay [7], the IC50 was determined as 11000 nM. This IC50 is about 5.5-fold higher than that of the compound before.

On to `Oc1ccc2oc(-c3ccc4ccccc4c3)cc2c1CN1CCC(N2CCCCC2)CC1`, for which the IC50 in [7] was determined as 2800 nM.

`Oc1ccc2oc(-c3ccccc3)cc2c1CN1CCC(N2CCCCC2)CC1`: the result in [5] and in [6] was Active. The compound further gave an IC50 in assay [7] of 1400 nM.

`Oc1ccc2c(ccn2Cc2ccccc2)c1CN1CCC(N2CCCCC2)CC1` gave an IC50 in assay [7] of 17000 nM.

`Oc1ccc2[nH]c(-c3ccccc3)nc2c1CN1CCC(N2CCCCC2)CC1` showed an IC50 in assay [7] of 21000 nM.
